Runt-SMMHC FRET: blocks binding of human RUNX1 Runt domain to CBFb-SMMHC | Q01196+Q13951 | Cerulean-Runt/Venus-CBFb-SMMHC FRET ratio 530/480, 1 h | inhibition, % at 20 µM | 220,000 tested, 0.74% active;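 active means mean inhibition across duplicate retests at 20 µM reaching about 50%, limit read from the data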;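 further: 0% = DMSO wells and 100% = wells with excess untagged CBFb-SMMHC; inhibitors lower the FRET ratio by blocking Runt binding to CBFb-SMMHC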
Hck-Nef inh: blocks Nef-activated human Hck kinase; 220,000 tested, 0.68% active; inhibition, % at 20 µM; P08631; AID 463187; Recombinant Hck-YEEI plus Nef, Z-Lyte FRET kinase assay;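 active means Hck-Nef kinase inhibition above about 50%, limit read from the data; inactive means inhibition below that limit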;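 further: 0% = DMSO with Hck plus Nef and 100% = Hck alone without Nef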
RanGTP-Impb inh: disruptors of Ran-importin-beta complex formation – biochemical, FRET, CFP-Ran, YFP-importin-beta, homogeneous, primary screen; cell-free CFP-Ran/YFP-importin-beta FRET ratio; inhibition, % (no concentration beside the values); 300,000 tested, 1.1% active;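 active means more than half of the replicate wells show a fall in the fluorescence ratio signal beyond about 16%, limit read from the data, passing the limit was not always enough; inconclusive means exactly half of the replicate wells pass the set limit; inactive means fewer than half of replicates pass the limit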;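 further: 0% = DMSO wells and 100% = Ran loaded with GDP instead of GTP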
Runt-CBFb FRET: blocks binding of human RUNX1 Runt domain to CBFb; Q01196+Q13951; Cerulean-Runt/Venus-CBFb FRET ratio 530/480, 1 h; 220,000 tested, 0.46% active; inhibition, % at 20 µM;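 active means inhibition over about 50% at 20 µM in the single-dose screen, limit read from the data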;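 further: 0% = DMSO wells and 100% = excess unlabeled CBFb competitor control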
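Assay system: Cerulean-Runt domain / Medium: Tris 50 mM pH 7.5, KCl, K2SO4, 0.01% BSA / Timing: protein complex preformed 1 h, compound exposure 1 h, room temperature, dark / Measured by: FRET, excitation 422 nm, emission at 530 and 480 nm / Evaluation: loss of energy transfer signal / Control set: 5 µM unlabeled CBFb as full-inhibition high control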
Hck-Nef confirm: confirmation of Hck-Nef kinase inhibitors; shares compounds with Hck-Nef inh; Recombinant Hck-YEEI:Nef, Z-Lyte FRET kinase assay; calls only at 10 µM; 1,300 tested, 28% active;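 active means average inhibition of at least 50%, with Z-scores no higher than 3 in both the phospho-tyrosine peptide and fluorescence counterscreens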
* = called active by the depositor; i = inactive; ? = inconclusive; · = not tested or not shown; + = active, no number. Most compounds without a hit are left out; they make up all but 1.8% or so of the library.

SMILES	Runt-SMMHC FRET	Hck-Nef inh	RanGTP-Impb inh	Runt-CBFb FRET	Hck-Nef confirm
CCN1/C(=C2/OC(=S)N(C)C2=O)Sc2ccccc21	39.9	-0.1	·	16.3	·
O=C(CN(Cc1ccccc1F)S(=O)(=O)c1ccc(Cl)cc1)NCC1CCCO1 (stereo unspecified)	·	·	-1.3	·	·
Cn1c(=O)[nH]c(=O)c2c1nc(N1CCCCC1)n2CC(O)COc1ccc([N+](=O)[O-])cc1 (stereo unspecified)	·	·	3.7	·	·
Cc1ccc(C)c(NC(=O)c2cnn3ccccc23)c1	0.4	67.3*	-0.2	1.8	+
CC(C)Cc1cc(C(=O)Nc2cc(C(F)(F)F)ccc2Cl)no1	2.6	0.2	4.5	1.2	·
Cc1cc(/C=C2\SC(=Nc3ccc(F)cc3)NC2=O)c(C)n1-c1ccc(S(N)(=O)=O)cc1	6.3	65.2*	?	5.3	+
Cc1ccc(CNc2ncccc2-c2nc3cc(Cl)ccc3o2)cc1	27.1	65.9*	-3.3	-0.6	+
CN1C(=O)N(C)c2ccc(Br)c3cccc1c23	·	·	3.9	·	·
O=C(NCCc1cnn(-c2ccccc2)c1)c1cc(COc2c(F)cccc2F)on1	-1.6	32.0	-1.0	-3.5	·
O=C(Nc1ccc(NC(=O)c2sc3ccccc3c2Cl)cc1Cl)c1ccco1	-4.3	78.2*	0.2	·	i
C=CCNC(=O)COc1cc(C)ccc1C	2.0	3.5	-0.4	0.5	·
COc1ccc(Nc2c3c(c(C#N)c4nc5ccccc5n24)CCC3)cc1	33.5	1.1	-3.0	·	·
CC(OC(=O)/C(C#N)=C/c1ccc(N(C)C)cc1)C(=O)N(C)Cc1ccccc1 (stereo unspecified)	·	·	80.9*	·	·
CC1(OC(=O)C2CCCC2)C(=O)C=C2C=C(c3ccsc3)OC=C2C1=O (stereo unspecified)	2.7	61.7*	1.3	7.2	+
Nc1ncc(Br)cc1S(=O)(=O)Nc1ccccc1F	·	·	2.4	·	·
COc1cc(Br)cc(C2C3=C(CCCC3=O)N(c3ccc(F)cc3)C3=C2C(=O)CCC3)c1O	3.6	3.4	-1.1	1.1	·
COc1ccccc1C(=O)Oc1cc(N)n(S(=O)(=O)c2ccc(C)cc2)n1	-7.8	94.3*	0.8	-1.3	+
CCCCN(C(=O)CSc1nnnn1C)c1c(N)n(Cc2ccccc2)c(=O)[nH]c1=O	-1.9	10.5	0.5	2.1	·
CCOC(=O)c1c(NC(=O)Cc2cccs2)sc2c1CCCC2	-1.6	-0.6	2.8	-0.4	·
CCN(Cc1ccncc1)Cc1nc(CC2CC2)no1	2.6	19.7	-0.9	1.3	·
CCOC(=O)C(=CNc1nc(-c2ccccc2)c(C(=O)Nc2ccc(-c3ccccc3)cc2)s1)C(=O)OCC	·	·	-1.3	·	·
COc1cc(C(=O)NNC2=CC(=O)CC(C)(C)C2)cc(OC)c1OC	1.1	2.7	6.6	2.5	·
O=C(CCCc1nc(-c2ccc(Cl)cc2)no1)NC1CCCC1	·	·	5.6	·	·
C/C(=N\NC(=O)c1cccc(N/N=C(\C)c2cc(O)ccc2O)c1)c1cc(O)ccc1O	-9.2	57.4*	?	5.9	i
COc1cc2[nH]c(=O)n(CCC(=O)N3CCN(c4cccc(C)c4C)CC3)c(=O)c2cc1OC	0.0	74.1*	0.9	2.8	i
SMILES	Runt-SMMHC FRET	Hck-Nef inh	RanGTP-Impb inh	Runt-CBFb FRET	Hck-Nef confirm
Cc1ccc(-c2[nH]ncc2/C=N/n2c(C)nc3ccccc3c2=O)cc1	-1.1	60.0*	-0.3	-1.5	i
O=C(Nc1cnn(Cc2ccc(F)cc2)c1)c1cnn2c(C(F)F)cc(-c3ccccc3)nc12	-4.9	88.0*	-1.8	-6.7	i
CCNc1nc2nc3ccc(C)cn3c(=O)c2cc1C(=O)NCC1CCCO1 (stereo unspecified)	90.9*	+	184.6*	18.7	·
Cn1c(COc2ccc(Br)cc2)nnc1SC1CCc2ccccc2C1=O (stereo unspecified)	-3.6	51.0*	-1.5	1.0	i
Cc1ccc(S(=O)(=O)N2CCOCC2)cc1NC(=O)COC(=O)c1cccnc1Cl	1.6	-0.3	6.4	0.8	·
CCN(c1ccccc1)S(=O)(=O)c1ccc(Cl)c(C(=O)N(CC2CCCO2)C2CCS(=O)(=O)C2)c1 (stereo unspecified)	-1.7	20.7	6.2	-2.7	·
COc1ccc(/C=N/Nc2nc(-c3ccc(C)cc3)c(NC(C)=O)s2)cc1	-2.7	83.4*	-1.9	0.7	i
CCCCc1cc(=O)oc2c3c(cc(OCC(=O)NCCCO)c12)OC(C)(C)CC3	·	·	3.2	·	·
COc1ccc(NC(=O)c2cc(-c3ccco3)nc3ccccc23)cc1S(=O)(=O)N1CCOCC1	-22.6	32.9	?	22.0	·
COc1ccccc1N1CCN(CC(O)COc2c(OC)cccc2OC)CC1 (stereo unspecified)	1.3	-2.0	23.6*	-1.2	·
